Paper PMC9524580 (Neuropharmacology, 2022)
pEC50: −log10 of the molar value. “Also recorded” adds a separate entry of the source.

What was measured:
[1] = biological target: low sensitivity (LS) α4(3)β2(2) nAChR (Homo sapiens, UniProt P17787+P43681); test: Two-electrode voltage clamp of Xenopus oocytes expressing LS α4β2 nAChR; format: cell-based; details: for Effect on ACh-evoked peak-current responses of LS α4β2 receptors: 100 μM compound co-applied with control ACh (100 μM)
[2] = biological target: high sensitivity (HS) α4(2)β2(3) nAChR (Homo sapiens, UniProt P17787+P43681); format: cell-based; details: for Effect on ACh-evoked peak-current responses of HS α4β2 receptors: 100 μM compound co-applied with control ACh (10 μM)
human α7 nAChR = human α7 nAChR (Homo sapiens, UniProt P36544); test: Two-electrode voltage clamp of Xenopus oocytes expressing α7 nAChR; format: cell-based; details: for α7 net-charge response to compound co-applied with PNU-120596: 100 μM compound + 10 μM PNU-120596, compared to PNU-120596 alone or ACh control
How it was run: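 Human α7 clone co-injected with human RIC3 in Xenopus oocytes. Oocytes were clamped at −60 mV at 24 °C and perfused at 2 ml/min with Ringer's (115 mM NaCl, 2.5 mM KCl, 1.8 mM CaCl2, 10 mM HEPES, 1 μM atropine, pH 7.2). […] Compound was 100 μM, alone or with 10 μM PAM; n = 6–8 oocytes; ANOVA.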

α4(2)β2(2)α5 nAChR = α4(2)β2(2)α5 nAChR (Homo sapiens, UniProt P17787+P30532+P43681); test: Two-electrode voltage clamp of Xenopus oocytes expressing α4β2α5 nAChR; format: cell-based; details: 100 μM n-MP co-applied with 10 μM ACh
How it was run: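 Human α4(2)β2(2)α5 receptors expressed in Xenopus laevis oocytes. Voltage-clamped at −60 mV and room temperature (24 °C), perfused at 4 ml/min with atropine-containing Ringer's, pH 7.2. […] At least five oocytes; mean ± S.D.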

β3α4β2α6β2 nAChR = β3α4β2α6β2 nAChR (Homo sapiens, UniProt P17787+P43681+Q05901+Q15825); format: cell-based; details: 100 μM n-MP co-applied with 30 μM ACh
How it was run: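 Oocytes from female Xenopus laevis expressed human β3α4β2α6β2 from a linked-subunit concatamer. Two-electrode voltage clamp at −60 mV and 24 °C. Bath perfusion at 4 ml/min with Ringer's (115 mM NaCl, 2.5 mM KCl, 1.8 mM CaCl2, 10 mM HEPES, 1 μM atropine, pH 7.2). […] Responses were relative to the mean of the two controls; n = 6, mean ± S.D.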

α3β2 nAChR = α3β2 nAChR (Homo sapiens, UniProt P17787+P32297); format: cell-based; details: 100 μM n-MP co-applied with 100 μM ACh
How it was run: (§1)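 Xenopus oocytes were injected with human α3 plus β2 or β4 subunit RNA at alpha:beta ratios of 1:5 or 5:1. Two-electrode voltage clamp at −60 mV, 24 °C, with Ringer's (pH 7.2, 1 μM atropine) at 4 ml/min.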

α3β4 nAChR = α3β4 nAChR (Homo sapiens, UniProt P30926+P32297); format: cell-based; details: 100 μM n-MP co-applied with 100 μM ACh; alpha:beta RNA 5:1 or 1:5 (either set)
How it was run: as §1

[3] = inferred from use as biomarker of coffee consumption; ref Bresciani et al., 2020; cited from earlier work

Sequence of human α7 nAChR (P36544 23-502): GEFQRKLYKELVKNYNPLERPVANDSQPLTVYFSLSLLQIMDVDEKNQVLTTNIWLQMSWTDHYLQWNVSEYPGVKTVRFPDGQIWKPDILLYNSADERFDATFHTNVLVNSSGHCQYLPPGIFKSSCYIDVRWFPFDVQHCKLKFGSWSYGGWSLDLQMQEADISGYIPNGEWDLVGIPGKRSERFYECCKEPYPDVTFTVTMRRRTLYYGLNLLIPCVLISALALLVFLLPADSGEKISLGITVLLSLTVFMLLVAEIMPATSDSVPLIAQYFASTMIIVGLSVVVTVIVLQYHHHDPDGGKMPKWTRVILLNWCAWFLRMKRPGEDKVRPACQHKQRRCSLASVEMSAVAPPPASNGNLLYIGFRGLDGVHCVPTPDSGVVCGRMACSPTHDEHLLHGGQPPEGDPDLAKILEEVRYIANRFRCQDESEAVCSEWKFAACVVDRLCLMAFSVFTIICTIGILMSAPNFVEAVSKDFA
Sequence of low sensitivity (LS) α4(3)β2(2) nAChR (P17787 26-502): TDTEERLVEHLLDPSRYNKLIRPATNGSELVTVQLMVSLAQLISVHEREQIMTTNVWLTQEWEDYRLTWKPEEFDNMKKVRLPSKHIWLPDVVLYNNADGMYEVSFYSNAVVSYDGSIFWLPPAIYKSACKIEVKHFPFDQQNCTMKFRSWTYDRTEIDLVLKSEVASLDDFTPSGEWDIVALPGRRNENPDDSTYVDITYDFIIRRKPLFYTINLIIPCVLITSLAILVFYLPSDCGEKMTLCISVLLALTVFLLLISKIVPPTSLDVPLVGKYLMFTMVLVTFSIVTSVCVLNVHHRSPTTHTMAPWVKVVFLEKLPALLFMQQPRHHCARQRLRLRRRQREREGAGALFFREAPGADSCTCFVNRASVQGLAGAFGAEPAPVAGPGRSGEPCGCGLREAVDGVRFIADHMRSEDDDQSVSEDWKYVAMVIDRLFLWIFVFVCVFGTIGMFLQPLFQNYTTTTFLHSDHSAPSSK
Sequence of low sensitivity (LS) α4(3)β2(2) nAChR (P43681 29-627 limits assumed): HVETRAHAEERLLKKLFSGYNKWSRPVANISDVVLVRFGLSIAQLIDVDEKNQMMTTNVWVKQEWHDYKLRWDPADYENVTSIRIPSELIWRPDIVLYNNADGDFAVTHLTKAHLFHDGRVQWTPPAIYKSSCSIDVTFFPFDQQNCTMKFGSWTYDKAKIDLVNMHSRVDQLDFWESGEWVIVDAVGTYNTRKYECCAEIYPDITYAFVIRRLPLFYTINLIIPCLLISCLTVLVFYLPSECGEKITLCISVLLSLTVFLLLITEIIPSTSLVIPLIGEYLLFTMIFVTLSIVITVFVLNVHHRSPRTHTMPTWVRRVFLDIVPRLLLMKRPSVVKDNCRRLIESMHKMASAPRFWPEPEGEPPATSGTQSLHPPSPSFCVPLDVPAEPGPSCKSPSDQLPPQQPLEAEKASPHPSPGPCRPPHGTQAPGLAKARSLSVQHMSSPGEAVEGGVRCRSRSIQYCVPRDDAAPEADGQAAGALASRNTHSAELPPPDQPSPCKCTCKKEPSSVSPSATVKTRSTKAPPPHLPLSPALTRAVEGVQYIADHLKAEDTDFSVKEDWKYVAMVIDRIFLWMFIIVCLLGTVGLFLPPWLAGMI
Sequence of low sensitivity (LS) α4(3)β2(2) nAChR (P43681 29-627 limits assumed): as above
Sequence of high sensitivity (HS) α4(2)β2(3) nAChR (P17787 26-502): as the sequence (P17787 26-502) above
Sequence of high sensitivity (HS) α4(2)β2(3) nAChR (P43681 29-627 limits assumed): as the sequence (P43681 29-627 limits assumed) above
Sequence of high sensitivity (HS) α4(2)β2(3) nAChR (P17787 26-502): as the sequence (P17787 26-502) above
Sequence of α3β2 nAChR (P32297 32-505): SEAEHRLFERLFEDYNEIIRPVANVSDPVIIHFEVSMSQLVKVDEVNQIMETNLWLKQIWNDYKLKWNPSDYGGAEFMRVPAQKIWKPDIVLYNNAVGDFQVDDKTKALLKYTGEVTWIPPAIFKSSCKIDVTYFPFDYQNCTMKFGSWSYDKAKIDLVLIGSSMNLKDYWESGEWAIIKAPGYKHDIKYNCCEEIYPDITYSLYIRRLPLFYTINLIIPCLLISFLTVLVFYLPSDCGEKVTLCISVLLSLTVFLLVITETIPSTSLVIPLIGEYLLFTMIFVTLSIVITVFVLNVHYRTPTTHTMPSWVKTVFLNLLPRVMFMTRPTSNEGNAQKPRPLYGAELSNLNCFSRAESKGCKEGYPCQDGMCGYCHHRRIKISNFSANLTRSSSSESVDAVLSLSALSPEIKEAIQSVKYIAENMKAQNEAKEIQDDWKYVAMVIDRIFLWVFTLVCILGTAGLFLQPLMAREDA
Sequence of α3β2 nAChR (P17787 26-502): as the sequence (P17787 26-502) above
Sequence of β3α4β2α6β2 nAChR (Q05901 25-458 limits assumed): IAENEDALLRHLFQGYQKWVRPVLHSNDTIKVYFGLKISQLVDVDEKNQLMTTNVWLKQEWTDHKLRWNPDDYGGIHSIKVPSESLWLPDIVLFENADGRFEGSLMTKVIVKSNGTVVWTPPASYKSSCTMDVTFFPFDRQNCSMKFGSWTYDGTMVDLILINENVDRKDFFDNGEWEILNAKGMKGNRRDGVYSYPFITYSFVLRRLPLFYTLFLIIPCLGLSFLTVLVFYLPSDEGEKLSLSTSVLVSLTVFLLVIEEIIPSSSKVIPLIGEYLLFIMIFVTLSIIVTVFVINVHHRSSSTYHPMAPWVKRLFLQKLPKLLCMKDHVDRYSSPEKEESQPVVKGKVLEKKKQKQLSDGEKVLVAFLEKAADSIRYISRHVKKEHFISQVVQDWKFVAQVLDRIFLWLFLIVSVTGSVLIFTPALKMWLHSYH
Sequence of β3α4β2α6β2 nAChR (P43681 29-627 limits assumed): as the sequence (P43681 29-627 limits assumed) above
Sequence of β3α4β2α6β2 nAChR (P17787 26-502): as the sequence (P17787 26-502) above
Sequence of β3α4β2α6β2 nAChR (Q15825 26-494): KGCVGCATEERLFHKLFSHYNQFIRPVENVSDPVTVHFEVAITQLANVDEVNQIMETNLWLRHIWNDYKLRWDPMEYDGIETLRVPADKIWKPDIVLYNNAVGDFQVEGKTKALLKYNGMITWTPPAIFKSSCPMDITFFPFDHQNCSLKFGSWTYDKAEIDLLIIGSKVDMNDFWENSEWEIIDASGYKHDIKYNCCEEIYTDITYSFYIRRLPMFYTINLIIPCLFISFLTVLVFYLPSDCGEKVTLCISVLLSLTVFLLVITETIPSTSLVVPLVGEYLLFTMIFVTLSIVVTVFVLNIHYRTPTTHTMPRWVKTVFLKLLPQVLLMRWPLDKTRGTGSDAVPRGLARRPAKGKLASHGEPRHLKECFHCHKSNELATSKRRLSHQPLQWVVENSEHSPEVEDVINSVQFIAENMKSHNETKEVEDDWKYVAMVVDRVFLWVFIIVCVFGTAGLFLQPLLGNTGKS
Sequence of β3α4β2α6β2 nAChR (P17787 26-502): as the sequence (P17787 26-502) above
Sequence of α4(2)β2(2)α5 nAChR (P17787 26-502): as above
Sequence of α4(2)β2(2)α5 nAChR (P43681 29-627 limits assumed): as the sequence (P43681 29-627 limits assumed) above
Sequence of α4(2)β2(2)α5 nAChR (P30532 23-468): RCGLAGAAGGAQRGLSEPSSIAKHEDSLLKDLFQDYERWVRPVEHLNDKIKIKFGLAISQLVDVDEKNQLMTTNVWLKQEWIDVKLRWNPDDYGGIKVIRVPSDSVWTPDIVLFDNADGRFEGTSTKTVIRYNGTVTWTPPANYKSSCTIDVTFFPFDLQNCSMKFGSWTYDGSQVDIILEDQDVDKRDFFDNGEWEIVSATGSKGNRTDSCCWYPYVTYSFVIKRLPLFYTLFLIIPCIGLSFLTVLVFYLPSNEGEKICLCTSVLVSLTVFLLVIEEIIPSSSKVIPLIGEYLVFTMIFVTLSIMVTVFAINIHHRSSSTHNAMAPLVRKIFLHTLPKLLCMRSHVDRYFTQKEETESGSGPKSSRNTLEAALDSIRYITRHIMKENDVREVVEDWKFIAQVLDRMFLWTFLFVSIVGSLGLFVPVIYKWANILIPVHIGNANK
Sequence of α3β4 nAChR (P32297 32-505): as the sequence (P32297 32-505) above
Sequence of α3β4 nAChR (P30926 22-498): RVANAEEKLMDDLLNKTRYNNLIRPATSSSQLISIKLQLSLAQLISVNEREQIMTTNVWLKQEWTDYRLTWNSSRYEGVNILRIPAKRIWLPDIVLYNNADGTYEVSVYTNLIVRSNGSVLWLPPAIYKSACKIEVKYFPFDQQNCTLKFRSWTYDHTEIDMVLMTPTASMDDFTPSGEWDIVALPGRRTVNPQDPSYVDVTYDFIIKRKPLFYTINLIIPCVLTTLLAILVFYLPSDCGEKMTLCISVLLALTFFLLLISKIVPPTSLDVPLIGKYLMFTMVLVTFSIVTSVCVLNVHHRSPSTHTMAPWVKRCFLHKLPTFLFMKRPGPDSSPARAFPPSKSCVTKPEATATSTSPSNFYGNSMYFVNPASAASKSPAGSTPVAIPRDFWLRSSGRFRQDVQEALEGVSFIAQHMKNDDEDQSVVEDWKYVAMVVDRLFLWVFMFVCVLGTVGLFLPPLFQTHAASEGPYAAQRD

CC(=O)OCC[N+](C)(C)C [ACh, Acetylcholine chloride, reference compound]
Imax, From Figure 7 [1]: 2.327 ± 0.395 | Imax, From replicates, Averages ± S.D. [1]: 2.290 ± 0.714 | Imax, From replicates, Averages ± S.D. [2]: 1.535 ± 0.080

Cn1c(=O)c2c(ncn2C)n(C)c1=O [caffeine, reference compound]
α7 net-charge response to compound co-applied with PNU-120596 (human α7 nAChR): lacks significant nAChR activity | Effect on ACh-evoked peak-current responses of LS α4β2 receptors [1]: lacks significant nAChR activity | Effect on ACh-evoked peak-current responses of HS α4β2 receptors [2]: lacks significant nAChR activity

C[N+](C)(C)CCO [choline]
pEC50 (human α7 nAChR): ~3.70 | Net charge Imax with PNU-120596 co-application versus applied alone (human α7 nAChR; 10 μM PNU-120596): roughly 100 fold | α7 net-charge response to compound co-applied with PNU-120596 (human α7 nAChR): greater than the initial ACh controls

C[N+]1(C)CCCCC1 [dMP, 1,1-dimethylpiperidium]
α7 net-charge response to compound co-applied with PNU-120596 (human α7 nAChR): large responses | α7 response to compound applied alone (human α7 nAChR; 100 μM compound, compared to 60 μM ACh control): comparable to those stimulated by the control application of 60 μM ACh | Effect on ACh-evoked peak-current responses of LS α4β2 receptors [1]: increasing the responses of LS receptors | Effect on ACh-evoked peak-current responses of HS α4β2 receptors [2]: decreasing the responses of HS receptors; also recorded: strongly inhibited

C[n+]1ccccc1 [n-MP, 1-methylpyridinium]
α7 net-charge response to compound co-applied with PNU-120596 (human α7 nAChR): PAM-dependent responses | Effect on ACh-evoked peak-current responses of LS α4β2 receptors [1]: increasing the responses of LS receptors | Mode of action on LS α4β2 receptors ([1]; 100 μM n-MP, 10 to 100 μM ACh): working as a PAM at those intermediate concentrations | LS α4β2 ACh responses after n-MP washout ([1]; 300 μM n-MP bath application): significant increases | Imax of ACh, From Figure 7 ([1]; LS, ACh co-applied with 100 μM n-MP, relative to 100 μM ACh control): 1.824 ± 0.062 | Effect of bath-applied n-MP on LS α4β2 ACh responses ([1]; varying bath concentrations, periodic 100 μM ACh applications): small concentration-dependent increase | Effect on ACh-evoked peak-current responses of HS α4β2 receptors [2]: decreasing the responses of HS receptors; also recorded: decreasing those of HS receptors | Mode of action on HS α4β2 ACh-evoked responses ([2]; 100 μM n-MP, ACh competition experiment): competitive antagonist | Effect of bath-applied n-MP on HS α4β2 ACh responses ([2]; varying bath concentrations, periodic 10 μM ACh applications): concentration-dependent, and only partially reversible, inhibition | Effect on ACh responses of α4β2α5 receptors (α4(2)β2(2)α5 nAChR): antagonist | Effect on ACh responses of α6-containing receptors (β3α4β2α6β2 nAChR): no significant effect | Effect on ACh responses of α3β2 receptors with high levels of β2 (α3β2 nAChR; alpha:beta RNA 1:5): no effect | Effect on ACh responses of α3β2 receptors with high levels of α3 (α3β2 nAChR; alpha:beta RNA 5:1): significant potentiation | Effect on ACh responses of α3β4 receptors (α3β4 nAChR): no effect | Bioavailability [3]: good bioavailability
